Measurements taken from ChEMBL document CHEMBL1146764, “Synthesis and evaluation of novel 1,4-naphthoquinone derivatives as antiviral, antifungal and anticancer agents” (2004).
Values after ≈ are worked out from the molar mass of the structure shown.

Tests used:
Pseudomonas aeruginosa = test: Minimum inhibitory concentration towards Pseudomonas aeruginosa; format: functional
Klebsiella pneumoniae = test: Minimum inhibitory concentration towards Klebsiella pneumoniae; format: functional
Staphylococcus aureus = test: Minimum inhibitory concentration towards Staphylococcus aureus; format: functional
[1] = tested on: Agrobacterium tumefaciens; test: Minimum inhibitory concentration towards Agrobacterium tumefaciens; format: functional
Aspergillus fumigatus = test: Minimum inhibitory concentration towards Aspergillus fumigatus; format: functional
Candida albicans [2] = test: Minimum inhibitory concentration towards Candida albicans; format: functional
Microsporum canis = test: Minimum inhibitory concentration towards Microsporum canis; format: functional
Cryptococcus neoformans [3] = test: Minimum inhibitory concentration towards Cryptococcus neoformans; format: functional
Trichophyton benhamiae = test: Minimum inhibitory concentration towards Trichophyton mentagrophytes; format: functional, Trichophyton mentagraphytes
Rattus norvegicus [4] = test: Anticancer activity against lymphoid leukemia P388 in rats at a dose of 10 mg/kg; format: functional
Summary of the method: (§1)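 Lymphoid leukaemia P 388 in rats, four animals per group, given 10 mg/kg. Survivors counted. Activity expressed as T/C (%) of treated versus control.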

Rattus norvegicus [5] = test: Number of survivors out of 4 rats treated at 10 mg/kg; format: functional; summary of the method: as §1
Rattus norvegicus [6] = test: Number of survivors out of 6 rats treated at 6.25 mg/kg; format: functional
Summary of the method: (§2)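 Lymphoid leukaemia L-1210 in rats, six animals per dose group, doses 1.56–25 mg/kg. Survivors counted per group. T/C (%) compares a tumour evaluation parameter in treated versus control animals.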

Rattus norvegicus [7] = test: Anticancer activity against Lymphoid Leukemia L-1210 in rats at dose of 25.0 mg/kg; Toxic; format: functional, organism-based; parameters: dose 25 mg/kg
Rattus norvegicus [8] = test: Number of survivors out of 6 rats treated at 12.5 mg/kg; format: functional
Rattus norvegicus [9] = test: Number of survivors out of 6 rats treated at 25 mg/kg; format: functional; summary of the method: as §2
Rattus norvegicus [10] = test: Anticancer activity against Lymphoid Leukemia L-1210 in rats at dose of 12.5 mg/kg; format: functional
Rattus norvegicus [11] = test: Anticancer activity against Lymphoid Leukemia L-1210 in rats at dose of 6.25 mg/kg; format: functional; summary of the method: as §2
Cryptococcus neoformans [12] = test: Minimum inhibitory concentration towards C. neoformans; value ranges from 3.5-3.9 ug/mL; format: functional, organism-based
Candida albicans [13] = test: Minimum inhibitory concentration towards C. albicans; value ranges from 7.8-7.9 ug/mL; format: functional, organism-based
Rattus norvegicus [14] = test: Anticancer activity against Lymphoid Leukemia L-1210 in rats at dose of 3.12 mg/kg; format: functional; summary of the method: as §2
Rattus norvegicus [15] = test: Number of survivors out of 6 rats treated at 3.12 mg/kg; format: functional; summary of the method: as §2
Rattus norvegicus [16] = test: Number of survivors out of 6 rats treated at 1.56 mg/kg; format: functional; summary of the method: as §2
Rattus norvegicus [17] = test: Anticancer activity against Lymphoid Leukemia L-1210 in rats at dose of 1.56 mg/kg; format: functional; summary of the method: as §2
Influenza A virus = test: In vitro antiviral activity of compound against Influenza-A virus; format: functional

Molecule | MIC (Pseudomonas aeruginosa) [µg/mL] | MIC (Klebsiella pneumoniae) [µg/mL] | MIC (Staphylococcus aureus) [µg/mL] | MIC [1] [µg/mL] | MIC (Aspergillus fumigatus) [µg/mL] | MIC (Candida albicans [2]) [µg/mL] | MIC (Microsporum canis) [µg/mL] | MIC (Cryptococcus neoformans [3]) [µg/mL] | MIC (Trichophyton benhamiae) [µg/mL] | further results
O=C1C(Sc2cccc3ccccc23)=C(Sc2cccc3ccccc23)C(=O)c2ccccc21 | > 50 | > 50 | 50 (≈ 105 µM) | > 50 |  |  |  |  |  | 
O=C1C(Sc2ccccc2)=C(Sc2ccccc2)C(=O)c2c(Cl)ccc(O)c21 |  |  |  |  | 50 (≈ 118 µM) | > 50 | 50 (≈ 118 µM) | > 50 | > 50 | 
NC(=O)CCSC1=CC(=O)c2ccccc2C1=O |  |  |  |  |  |  |  |  |  | T/C (Rattus norvegicus [4]): 49%; Survivors (Rattus norvegicus [5]): 4
O=C1C=C(SCCC(=O)N2CCCCC2)C(=O)c2ccccc21 |  |  |  |  |  |  |  |  |  | T/C (Rattus norvegicus [4]): 30%; Survivors (Rattus norvegicus [5]): 4
O=C(O)CCCSC1=CC(=O)c2c(Cl)ccc(O)c2C1=O |  |  |  |  | > 50 | > 50 | > 50 | > 50 | 25 (≈ 76.5 µM) | 
O=C1C=CC(=O)c2c1c(O)c1sc3ccccc3c(=O)c1c2O |  |  |  |  | > 50 | > 50 | > 50 | > 50 | 25 (≈ 77.1 µM) | 
O=C(O)CCSC1=CC(=O)c2ccccc2C1=O | 12.5 (≈ 47.7 µM) | 50 (≈ 191 µM) | 12.5 (≈ 47.7 µM) | 25 (≈ 95.3 µM) |  |  |  |  |  | Survivors (Rattus norvegicus [6]): 6; T/C (Rattus norvegicus [7]): Toxic; Survivors (Rattus norvegicus [8]): 6; Survivors (Rattus norvegicus [9]): 1; T/C (Rattus norvegicus [10]): 110%; T/C (Rattus norvegicus [11]): 115%
O=C(O)c1ccccc1SC1=CC(=O)c2c(Cl)ccc(O)c2C1=O | 50 (≈ 139 µM) | 25 (≈ 69.3 µM) | > 50 | > 50 | > 50 | > 50 | > 50 | > 50 | 25 (≈ 69.3 µM) | 
O=C1C(Sc2cccc3ccccc23)=C(Sc2cccc3ccccc23)C(=O)c2c(Cl)ccc(O)c21 |  |  |  |  | > 50 | 50 (≈ 95.2 µM) | > 50 | > 50 | 50 (≈ 95.2 µM) | 
O=C(O)CCCSC1=CC(=O)c2c(O)ccc(O)c2C1=O | > 50 | 50 (≈ 162 µM) | > 50 | 12.5 (≈ 40.5 µM) | > 50 | 3.12 (≈ 10.1 µM) | 3.12 (≈ 10.1 µM) | 1.56 (≈ 5.06 µM) | 3.12 (≈ 10.1 µM) | 
NYSTATIN |  |  |  |  |  |  |  |  |  | MIC (Cryptococcus neoformans [12]): 3.9 µg/mL; MIC (Candida albicans [13]): 7.9 µg/mL
O=C(O)CCCSC1=CC(=O)c2ccccc2C1=O |  | 50 (≈ 181 µM) | 12.5 (≈ 45.2 µM) |  | > 50 | > 50 | > 50 | > 50 | 25 (≈ 90.5 µM) | Survivors (Rattus norvegicus [6]): 6; T/C (Rattus norvegicus [14]): 96%; Survivors (Rattus norvegicus [15]): 6; Survivors (Rattus norvegicus [16]): 6; T/C (Rattus norvegicus [11]): 100%; T/C (Rattus norvegicus [17]): 89%
O=C1C=C(Sc2ccccc2)C(=O)c2ccccc21 | > 50 | > 50 | 25 (≈ 93.9 µM) | > 50 | 25 (≈ 93.9 µM) | 12.5 (≈ 46.9 µM) | < 0.98 | 1.56 (≈ 5.86 µM) | < 0.78 | 
GENTAMICIN | 0.78 | 0.39 | 0.78 |  |  |  |  |  |  | 
Clc1ccc(COC(Cn2ccnc2)c2ccc(Cl)cc2Cl)c(Cl)c1 (stereo not drawn) [MICONAZOLE] |  |  |  |  | 12.5 (≈ 30 µM) | 25 (≈ 60.1 µM) | < 0.78 | 12.5 (≈ 30 µM) | < 0.78 | 
C[C@@H]1[C@H](O)[C@@H](C)/C=C/C=C/C=C/C=C/C=C/C=C/C=C/[C@H](O[C@@H]2O[C@H](C)[C@@H](O)[C@H](N)[C@@H]2O)C[C@@H]2O[C@](O)(C[C@@H](O)C[C@@H](O)[C@H](O)CC[C@@H](O)C[C@@H](O)CC(=O)O[C@H]1C)C[C@H](O)[C@H]2C(=O)O [AMPHOTERICIN B] |  |  |  |  |  | 0.39 (≈ 0.422 µM) | 1.56 (≈ 1.69 µM) | 0.78 (≈ 0.844 µM) | 1.56 (≈ 1.69 µM) | 
O=C(O)CCSC1=CC(=O)c2c(O)ccc(O)c2C1=O |  |  |  |  |  |  |  |  |  | Inhibition (Influenza A virus): 52%
O=C1C(=O)c2ccccc2C(O)=C1Sc1ccccc1 |  |  |  |  | > 50 | 25 (≈ 88.6 µM) | 25 (≈ 88.6 µM) | > 50 | 6.25 (≈ 22.1 µM) | Inhibition (Influenza A virus): 50%
O=C1C=CC(=O)C(Sc2ccccc2C(=O)O)=C1 | 25 (≈ 96.1 µM) | 25 (≈ 96.1 µM) | > 50 | > 50 | > 50 | > 50 | > 50 | 50 (≈ 192 µM) | > 50 | 
